ChEMBL document CHEMBL1157617, “A new class of naphthalimide-based antitumor agents that inhibit topoisomerase II and induce lysosomal membrane permeabilization and apoptosis” (J Med Chem, 2010)
Calls of active or inactive are those of the source. The calls are words filed in the database; no cut-off is given here.

How the values were obtained:
[1] = test system: HeLa; assay: Induction of lysosomal membrane permeabilization in human HeLa cells assessed as acridine orange red fluorescence at 7 uM after 24 hrs by flow cytometry; format: functional
Outline: (§1)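 Each compound was tested at three concentrations on HeLa cells for 24 h. Adherent and floating cells were pooled and stained with 20 μg/mL acridine orange for 2 min at room temperature. Lysosomal rupture was scored by flow cytometry as percentage of cells with AO red fluorescence.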

[2] = test system: HeLa; assay: Induction of lysosomal membrane permeabilization in human HeLa cells assessed as acridine orange red fluorescence at 4 uM after 24 hrs by flow cytometry; format: functional; outline: as §1
[3] = test system: Calf thymus DNA; assay: Binding affinity to calf thymus DNA assessed as circular dichroism by CD spectroscopy; format: nucleic-acid assay; details: Bos taurus
Outline: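 CT DNA (100 μM) with drug (20 μM) in 20 mM Tris-HCl pH 7.4. DNA concentration set by UV absorbance, A260/A280 above 1.8. CD spectrum recorded 200-400 nm in a 1 cm cell after shaking, thermal equilibration and buffer subtraction. Analysed over 230-300 nm.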

[4] = test system: HL-60; assay: Cytotoxicity against human HL60 cells after 72 hrs by MTT assay; format: functional, cell-based; details: HL-60, 24 h, in the assay text read “after 24 hrs” for “after 72 hrs”
Outline: (§2)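 MTT viability assay on HeLa, HL-60, MCF-7, MKN45 and LS174 cells. MTT (500 μg/mL) was added for 4 h at 37 °C and formazan dissolved in DMSO; A570 was read. IC50 came from linear regression; experiments were done in triplicate.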

[5] = test system: MCF7; assay: Cytotoxicity against human MCF7 cells after 72 hrs by MTT assay; format: functional, cell-based; details: MCF7, 24 h, in the assay text read “after 24 hrs” for “after 72 hrs”; outline: as §2
[6] = test system: HeLa; assay: Cytotoxicity against human HeLa cells after 24 hrs by MTT assay
[7] = test system: HeLa; assay: Induction of lysosomal membrane permeabilization in human HeLa cells assessed as acridine orange red fluorescence at 10 uM after 24 hrs by flow cytometry; format: functional; outline: as §1
[8] = Cytotoxicity against human LS 174T cells after 24 hrs by MTT assay; details: LS174T
[9] = target: DNA topoisomerase 2-alpha (Homo sapiens) (UniProt P11388); assay: Inhibition of DNA topoisomerase 2-mediated kDNA decatenation at 100 uM
Outline: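 Cell-free topo II decatenation: 0.2 μg kDNA was incubated with HeLa-cell topo II extract and compound at 100 μM. The cleavage buffer contained 50 mM Tris-HCl pH 8.0, 120 mM KCl, 10 mM MgCl2, 1 mM ATP and 0.5 mM DTT. Reactions ran 15 min at 37 °C and were stopped with SDS. Products were resolved on 1% agarose and stained with ethidium bromide.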

[10] = test system: HeLa; assay: Induction of apoptosis in human HeLa cells assessed as damaged cells at IC50 concentration after 24 hrs using annexin V/propidium iodide staining by flow cytometry; format: functional
Outline: (§3)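 HeLa cells, seeded at 1 × 10^6 per well, were treated for 24 h at a fixed concentration set per compound. Cells were washed in cold PBS and resuspended in binding buffer. Staining was annexin V-FITC at 4 °C in the dark for 15 min, then PI for 5 min. Quadrants were read by flow cytometry: live, early apoptotic, late apoptotic, damaged. Run three times.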

[11] = test system: Nucleic Acid; assay: Induction of conformational changes in Escherichia coli pBR322 DNA assessed as DNA relaxation at 100 uM after 2 hrs by gel electrophoresis; format: nucleic-acid assay
Outline: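 pBR322 plasmid (200 ng) was incubated with compound at 100 μM in Tris-HCl pH 7.4 for 2 h at 37 °C. Samples ran on 1% agarose and were stained with ethidium bromide; supercoiled versus relaxed forms were judged from gel migration.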

[12] = test system: MKN-45; assay: Cytotoxicity against human MKN45 cells after 24 hrs by MTT assay; details: MKN-45, 24 h
[13] = test system: HeLa; assay: Induction of cytochrome c release into cytosol in human HeLa cells at IC50 concentration after 24 hrs by FITC/Hoechst soluble immunocytochemical staining; format: functional, cell-based
Outline: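 HeLa cells were treated 24 h at compound-specific concentrations, then fixed in 10% formaldehyde, permeabilized in 90% methanol and blocked with milk. Staining was rabbit anti-cytochrome c (1:500) then FITC goat anti-rabbit IgG (1:100), 1 h each at room temperature, with 2 μg/mL Hoechst 33258 as counterstain. Cytosolic green signal was imaged by confocal microscopy.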

[14] = test system: HeLa; assay: Induction of lysosomal membrane permeabilization in human HeLa cells assessed as acridine orange red fluorescence at 6 uM after 24 hrs by flow cytometry; format: functional; outline: as §1
[15] = test system: HeLa; assay: Induction of lysosomal membrane permeabilization in human HeLa cells assessed as acridine orange red fluorescence at 2 uM after 24 hrs by flow cytometry; format: functional; outline: as §1
[16] = test system: HeLa; assay: Induction of apoptosis in human HeLa cells assessed as early apoptotic cells at IC50 concentration after 24 hrs using annexin V/propidium iodide staining by flow cytometry; format: functional; outline: as §3
[17] = test system: Calf thymus DNA; assay: Binding affinity to calf thymus DNA by fluorescent spectra analysis; format: nucleic-acid assay; details: Bos taurus
Outline: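 Compounds at 10, 20, 30 and 50 μM in 20 mM Tris-HCl pH 7.4, with or without 100 μM CT DNA (no-DNA samples as control). Incubated 1 day in the dark at 25 °C. Fluorescence wavelength and intensity read at 25 °C. Scatchard binding constant calculated.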

[18] = test system: HeLa; assay: Induction of apoptosis in human HeLa cells assessed as viable cells at IC50 concentration after 24 hrs using annexin V/propidium iodide staining by flow cytometry; format: functional; outline: as §3
[19] = test system: HeLa; assay: Induction of lysosomal membrane permeabilization in human HeLa cells assessed as acridine orange red fluorescence at 17 uM after 24 hrs by flow cytometry; format: functional; outline: as §1
[20] = test system: HeLa; assay: Induction of lysosomal membrane permeabilization in human HeLa cells assessed as acridine orange red fluorescence at 14 uM after 24 hrs by flow cytometry; format: functional; outline: as §1
[21] = test system: HeLa; assay: Induction of lysosomal membrane permeabilization in human HeLa cells assessed as acridine orange red fluorescence at 20 uM after 24 hrs by flow cytometry; format: functional; outline: as §1
[22] = test system: HeLa; assay: Induction of lysosomal membrane permeabilization in human HeLa cells assessed as acridine orange red fluorescence at 3 uM after 24 hrs by flow cytometry; format: functional; outline: as §1
[23] = test system: HeLa; assay: Induction of lysosomal membrane permeabilization in human HeLa cells assessed as acridine orange red fluorescence at 1 uM after 24 hrs by flow cytometry; format: functional; outline: as §1
[24] = test system: HeLa; assay: Induction of lysosomal membrane permeabilization in human HeLa cells assessed as acridine orange red fluorescence at 5 uM after 24 hrs by flow cytometry; format: functional; outline: as §1
[25] = test system: HeLa; assay: Induction of apoptosis in human HeLa cells assessed as late apoptotic cells at IC50 concentration after 24 hrs using annexin V/propidium iodide staining by flow cytometry; format: functional; outline: as §3
[26] = test system: HeLa; assay: Induction of lysosomal membrane permeabilization in human HeLa cells assessed as acridine orange red fluorescence at 15 uM after 24 hrs by flow cytometry; format: functional; outline: as §1
[27] = test system: HeLa; assay: Induction of lysosomal membrane permeabilization in human HeLa cells assessed as acridine orange red fluorescence at 8 uM after 24 hrs by flow cytometry; format: functional; outline: as §1
[28] = test system: HeLa; assay: Induction of lysosomal membrane permeabilization in human HeLa cells assessed as acridine orange red fluorescence at 11 uM after 24 hrs by flow cytometry; format: functional; outline: as §1
[29] = test system: MCF7; assay: Cytotoxicity against human MCF7 cells after 24 hrs by MTT assay; details: MCF7, 24 h
[30] = in the assay text read “late apoptotic cells” for “damaged cells”

Chain of DNA topoisomerase 2-alpha (Homo sapiens) (P11388 whole entry): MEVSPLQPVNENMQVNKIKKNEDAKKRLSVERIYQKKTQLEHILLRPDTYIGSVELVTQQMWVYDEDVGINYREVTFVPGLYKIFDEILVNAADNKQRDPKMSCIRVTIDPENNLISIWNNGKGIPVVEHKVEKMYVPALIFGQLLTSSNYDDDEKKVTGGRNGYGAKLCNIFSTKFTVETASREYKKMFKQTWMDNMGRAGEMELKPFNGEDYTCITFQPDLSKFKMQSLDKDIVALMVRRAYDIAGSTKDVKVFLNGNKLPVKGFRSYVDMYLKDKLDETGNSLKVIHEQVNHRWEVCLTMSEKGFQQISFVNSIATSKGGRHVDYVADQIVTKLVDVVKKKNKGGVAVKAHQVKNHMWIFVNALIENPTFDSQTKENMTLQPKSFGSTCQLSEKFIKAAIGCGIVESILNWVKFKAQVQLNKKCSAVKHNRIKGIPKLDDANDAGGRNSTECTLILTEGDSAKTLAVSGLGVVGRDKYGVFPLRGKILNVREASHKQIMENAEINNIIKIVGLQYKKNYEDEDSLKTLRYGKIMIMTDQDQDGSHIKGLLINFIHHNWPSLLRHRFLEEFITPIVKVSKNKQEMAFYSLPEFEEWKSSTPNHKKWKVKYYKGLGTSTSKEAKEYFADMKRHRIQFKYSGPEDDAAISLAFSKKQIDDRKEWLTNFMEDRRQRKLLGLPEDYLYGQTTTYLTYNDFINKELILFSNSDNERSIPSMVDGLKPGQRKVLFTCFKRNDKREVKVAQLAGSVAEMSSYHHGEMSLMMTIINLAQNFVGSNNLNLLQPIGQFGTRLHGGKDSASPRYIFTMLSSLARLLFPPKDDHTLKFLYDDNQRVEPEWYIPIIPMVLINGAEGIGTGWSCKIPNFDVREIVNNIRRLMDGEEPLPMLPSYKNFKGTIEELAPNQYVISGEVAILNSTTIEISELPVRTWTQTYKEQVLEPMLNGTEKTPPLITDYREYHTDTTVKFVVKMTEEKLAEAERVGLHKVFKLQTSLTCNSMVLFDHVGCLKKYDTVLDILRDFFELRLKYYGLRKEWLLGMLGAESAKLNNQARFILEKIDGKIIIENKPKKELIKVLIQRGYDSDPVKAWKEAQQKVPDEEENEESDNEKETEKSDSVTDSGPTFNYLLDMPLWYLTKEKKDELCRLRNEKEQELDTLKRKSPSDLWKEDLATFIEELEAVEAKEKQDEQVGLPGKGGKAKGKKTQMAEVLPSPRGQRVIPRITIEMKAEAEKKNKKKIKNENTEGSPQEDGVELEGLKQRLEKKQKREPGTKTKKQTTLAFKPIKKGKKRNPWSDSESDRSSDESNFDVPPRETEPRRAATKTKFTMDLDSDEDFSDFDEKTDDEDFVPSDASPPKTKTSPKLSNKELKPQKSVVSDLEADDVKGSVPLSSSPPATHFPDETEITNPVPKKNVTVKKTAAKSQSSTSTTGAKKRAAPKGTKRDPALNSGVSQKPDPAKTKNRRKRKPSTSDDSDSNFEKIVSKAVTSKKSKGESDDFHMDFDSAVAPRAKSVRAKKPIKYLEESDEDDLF

Row | Activity [3] | Activity [9] | Activity [11] | Structure (SMILES) | Activity [2] | IC50 [4] | IC50 [5] | IC50 [6] | IC50 [8] | Activity [10, 30] | IC50 [12] | Activity [13] | Activity [16] | also measured
1 | inactive | Active | inactive | CCCCCCCCN1C(=O)c2cccc3c(NCCN4CCN(C)CC4)ccc(c23)C1=O | 93.04% | 12 µM | 8.35 µM | 7.9 µM | 17.9 µM | 53.82% | 17.4 µM | Active |  | Activity [1]: 88.55%; Activity [7]: 89.89%
2 | inactive | Active | inactive | CCCCCCCCCCCCN1C(=O)c2cccc3c(NCCN4CCN(C)CC4)ccc(c23)C1=O | 95.81% | 7.05 µM | 2.79 µM | 5.45 µM | 12.7 µM | 12.75% | 9.28 µM | Active | 86.98% | Activity [14]: 92.83%; Activity [15]: 97.39%
3 | inactive | Active | inactive | CCCCCCCCN1C(=O)c2cccc3c(NCCNCCN(C)C)ccc(c23)C1=O | 90.98% | 5.13 µM | 3.76 µM | 4.5 µM | 9.27 µM | 9.82% | 9.28 µM | Active | 90.07% | Activity [14]: 85.74%; Activity [15]: 92.29%; Activity [17]: inactive
4 | inactive | Active | inactive | CCCCCCCCCCCCN1C(=O)c2cccc3c(NCCNCCN(C)C)ccc(c23)C1=O |  | 6.63 µM | 4.52 µM | 16.8 µM | 18.6 µM | 20.72% | 11.8 µM | Active | 79.21% | Activity [19]: 93.5%; Activity [20]: 94.85%; Activity [21]: 88.49%
5 | inactive | Active | inactive | CCCCCCCCCCCCNc1ccc2c3c(cccc13)C(=O)N(CCCN1CCN(C)CC1)C2=O |  | 2.98 µM | 2.48 µM | 2.89 µM | 7.43 µM | 14.96% | 8.43 µM | Active | 84.84% | Activity [22]: 95.2%; Activity [23]: 96.01%; Activity [24]: 59.82%
6 |  | Active | Active | COc1cccc2c1C(=O)c1c(O)c3c(c(O)c1C2=O)C[C@@](O)(C(=O)CO)C[C@@H]3O[C@H]1C[C@H](N)[C@H](O)[C@H](C)O1 |  |  |  |  |  |  |  |  |  | 
7 | inactive | Active | inactive | CCCCCCCCCCCCNc1ccc2c3c(cccc13)C(=O)N(CCCNCCN(C)C)C2=O | 82.37% | 4.04 µM | 2.56 µM | 4.71 µM | 9.43 µM | 98.89% | 15.5 µM | Active |  | Activity [14]: 44.64%; Activity [25]: 98.89%; Activity [15]: 85.49%; Activity [18]: 1.05%
8 | inactive | Active | inactive | CCCCCCCCNc1ccc2c3c(cccc13)C(=O)N(CCCN1CCN(C)CC1)C2=O |  | 5.7 µM |  | 8.1 µM | 18.4 µM |  | 22.2 µM | Active |  | Activity [25]: 96.7%; Activity [27]: 91.86%; Activity [28]: 83.18%; Activity [18]: 3.28%; Activity [10]: 96.66%; Activity [24]: 89.48%; IC50 [29]: 5.72 µM

The remaining lines, values behind:

Row | Structure (SMILES) | Activity [3] | Activity [9] | Activity [11] | Activity [2] | IC50 [4] | IC50 [5] | IC50 [6] | IC50 [8] | Activity [10, 30] | IC50 [12] | Activity [13] | Activity [16] | also measured
9 | CCCCCCCCCCCCN1C(=O)c2cccc3c(NCCCCCCCC)ccc(c23)C1=O |  |  |  |  | > 50 µM | > 50 µM | 46.4 µM | > 50 µM |  | > 50 µM |  |  | 
10 | CCCCCCCCNc1ccc2c3c(cccc13)C(=O)N(CCCNCCN(C)C)C2=O | inactive | Active | inactive | 84.5% | 2.67 µM | 2.41 µM | 4.06 µM | 9.16 µM |  | 14.8 µM | Active | 74.25% | Activity [14]: 32.89%; Activity [15]: 83.13%; Activity [18]: 25.7%
11 | CCCCCCCCCCCCN1C(=O)c2cccc3c(NCCN(C)C)ccc(c23)C1=O |  |  |  |  | 5.32 µM | 3.57 µM | 9.13 µM | 12.8 µM |  | 9.03 µM |  |  | 
12 | CNc1ccc2c3c(cccc13)C(=O)N(CCCN(C)C)C2=O |  |  |  |  | 21.6 µM | 9.66 µM | 23.4 µM | 31.5 µM |  | > 50 µM |  |  | 
13 | CN(C)CCN1C(=O)c2cccc3cc(N)cc(c23)C1=O [AMONAFIDE] |  | Active |  |  |  |  | 10.7 µM | 20.3 µM |  | > 50 µM |  |  | Kb [17]: 14300 M⁻¹; Activity [26]: 77.27%; Activity [7]: 10%; Activity [24]: 112%
14 | CCCCCCCCNc1ccc2c3c(cccc13)C(=O)N(CCCN(C)C)C2=O |  |  |  |  | 5.53 µM | 5.15 µM | 8.52 µM | 5.87 µM |  | 17.6 µM |  |  | 
